This note sets out measurements from PubChem BioAssay.

Assay [1] can be described thus: reduced viability of SK-BR-3 breast cancer cells – cell-based, 24 h, human, pilot screen (AID 572;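 active = viability at or below 10% of carrier control in both of two separate runs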;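 note: compound exposure lasted between 18 and 24 h rather than exactly 24 h; 100% = carrier-treated control wells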). The settings on record: SK-BR-3 viability, CellTiter-Glo luminescence, at 10 µM, stronger effect = lower value. Background: ATP-based viability assays read luminescence as a measure of living cells.
The nature of assay [2]: HUVEC growth inhibition – cell-based, human, primary screen (AID 575;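 active = viability at or below 30% in both replicate assays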;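 note: 100% = median of untreated cell wells with 0.1% DMSO on each plate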). The settings on record: HUVEC proliferation, CellTiter-Glo luminescence, 72 h; at 10 µM; stronger effect = lower value. The method in brief:
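Assay system: primary human umbilical vein endothelial cells / Buffer or medium: endothelial basal medium with 2% FBS plus growth supplements / Compound dosing: one dose, 10 µM final, 0.1% DMSO / Timing: 72 h treatment at 37 °C / Signal: CTG luminescence / Benchmarks: 32 DMSO-only cell-control wells (high), 32 MePR drug-control wells (low) per plate / Plate: collagen-coated 384-well format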

Assay [3] is described as follows: H69AR cell proliferation blockers – human, duplicate replicates, primary screen (AID 580;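 active = viability at or under a set limit in both replicates, limit being median viability minus 3 SD, cut at about 48% in these data, passing the limit was not always enough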;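 note: 100% = mean luminescence of untreated wells and 0% = no signal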). The settings on record: H69AR lung tumor cells viability, ATP luminescence, 72 h; at 10 µM; stronger effect = lower value.
The nature of assay [4]: MRP1 drug-resistance reversers in H69AR cells – cell-based, doxorubicin co-treatment, pilot screen (AID 601;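 active = viability loss from added drug above about 55%, and viability with drug at most 40%, in both replicates, limit read from the data, passing the limit was not always enough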). The following applies: CellTiter-Glo, 72 h, at 10 µM; for differential viability (reversal): stronger effect = higher value.
A short description of assay [5]: yeast transport mutant growth inhibition pilot in 384-well plates, post-Golgi transport modulator project (AID 636; in the data active = inhibition above about 31%). The settings on record: absorbance 615 nm, about 18 h, stronger effect = higher value.
Assay [6] is described as follows: growth suppression of yeast trafficking mutant, preliminary HTS, modulators of trafficking downstream of Golgi apparatus project, 1536-format plate, OD 615 nm (AID 637). The settings on record: yeast transport mutant growth, absorbance 615 nm, 18 h; stronger effect = higher value.
Setting [7] is: H69AR cells + 2 uM doxorubicin, measured here: viability with 2 uM doxorubicin, stronger effect = lower value.
Setting [8] is: H69AR cells, compound alone cytotoxicity.

Active and inactive are the calls of the source. Cut-off read from the data, not from the text of the source, unless noted: active = inhibition above about 30%; inactive = the rest.

A word on the viability: it is a read-out of living cells in per cent, often relative to untreated cells. What is called inhibition is the relative decrease from the control value, in per cent. Take `CCOC(=O)c1[nH]c2ccc(C)cc2c1NC(=O)CN1CCCCC1`: the viability in assay [1] was 107% (inactive); in assay [2], 106% (inactive); in assay [3], 87.8% (inactive); in assay [4] (setting [7]), 87.1%; in assay [4] (setting [8]), 87.8%. Moreover, in assay [4] (H69AR cells + 2 uM doxorubicin), the differential viability (reversal) was 0.72% (inactive). For the same compound, the values for the inhibition in assay [5] and in assay [6] were -5.73% (inactive) and -3.09% (inactive), respectively.
Consider `Cc1ccc(S(=O)(=O)N2CCN(c3nc(C(C)C)c4c(c3C#N)CC(C)(C)OC4)CC2)cc1`, for which the viability in assay [1] was 65% (inactive); in assay [2], 111% (inactive); in assay [3], 79.6% (inactive); in assay [4] (setting [7]), 70%; in assay [4] (setting [8]), 79.6%. The differential viability (reversal) in assay [4] (H69AR cells + 2 uM doxorubicin) was 9.54% (inactive). Also, the inhibition in assay [5] is -1.22% (inactive); in assay [6], -3.09% (inactive).
Regarding `CCOC(=O)C1CSc2[nH]c(=O)sc2C1c1ccccc1` (stereo unspecified), the viability in assay [1] was 100% (inactive); in assay [2] it was 117% (inactive); in assay [3], 93.2% (inactive); in assay [4] (setting [7]), 103%; in assay [4] (setting [8]), 93.2%. Also, in assay [4] (H69AR cells + 2 uM doxorubicin), the differential viability (reversal) was -9.41% (inactive). In addition, the inhibition in assay [5] is 0.95% (inactive); in assay [6], -2% (inactive).
For `Fc1cccc(Nc2cc(-n3cccn3)ncn2)c1`, the viability is 95% (inactive) in assay [1]; 72.5% (inactive) in assay [2]; 89.6% (inactive) in assay [3]; 94.3% in assay [4] (setting [7]); 89.6% in assay [4] (setting [8]). Moreover, in assay [4] (H69AR cells + 2 uM doxorubicin), the differential viability (reversal) was -4.63% (inactive). The values for the inhibition in assay [5] and in assay [6] were -7.81% (inactive) and -4.76% (inactive), respectively.
With `Cc1ccc(S(=O)(=O)N2CCN(C(=O)N3CCOCC3)C2C)cc1` (stereo unspecified), the viability in assay [1] was 76% (inactive); in assay [2], 103% (inactive); in assay [3], 99% (inactive); in assay [4] (setting [7]), 103%; in assay [4] (setting [8]), 99%. Moreover, the differential viability (reversal) in assay [4] (H69AR cells + 2 uM doxorubicin) is -4.24% (inactive). Further, the inhibition in assay [5] was -8.08% (inactive); in assay [6] it was -2.18% (inactive).
Regarding `Cc1cc(C)n(Cc2cc(C)c(Cn3nc(C)cc3C)cc2C)n1`, the viability in assay [1] was 99% (inactive); in assay [2] it was 101% (inactive); in assay [3] it was 106% (inactive); in assay [4] (setting [7]), 93.9%; in assay [4] (setting [8]), 106%. In addition, the differential viability (reversal) in assay [4] (H69AR cells + 2 uM doxorubicin) was 12.2% (inactive). Besides, the inhibition is -4.73% (inactive) in assay [5] and 1.64% (inactive) in assay [6].
For `N#Cc1c(N)n(CCOC(=O)c2cccc(Br)c2)c2nc3ccccc3nc12`, the viability in assay [1] is 111% (inactive); in assay [2] it was 75.6% (inactive); in assay [3], 96.4% (inactive); in assay [4] (setting [7]), 92.8%; in assay [4] (setting [8]), 96.4%. Besides, the differential viability (reversal) in assay [4] (H69AR cells + 2 uM doxorubicin) was 3.64% (inactive). The inhibition in assay [5] is -10.1% (inactive); in assay [6], 3.55% (inactive).
As for `CCCCc1ccc(NC(=O)N[C@H](C(=O)O)C(C)C)cc1`, the viability in assay [1] is 119% (inactive); in assay [2] it was 82.6% (inactive); in assay [3] it was 95% (inactive); in assay [4] (setting [7]), 95.2%; in assay [4] (setting [8]) it was 95%. Besides, the differential viability (reversal) in assay [4] (H69AR cells + 2 uM doxorubicin) is -0.205% (inactive). The inhibition in assay [5] was -2.05% (inactive); in assay [6], -5.32% (inactive).
As to `CCO/C([O-])=N/c1c[n+](N2CCOCC2)no1`, the viability in assay [1] was 81% (inactive); in assay [2], 95.9% (inactive); in assay [3] it was 86.7% (inactive); in assay [4] (setting [7]), 90%; in assay [4] (setting [8]) it was 86.7%. The differential viability (reversal) in assay [4] (H69AR cells + 2 uM doxorubicin) is -3.3% (inactive). The results for the inhibition in assay [5] and in assay [6] were 1.3% (inactive) and 2.33% (inactive), respectively.
With `CN(C)CCC(c1ccc(Br)cc1)c1ccccn1` (stereo unspecified), the viability was 110% (inactive) in assay [1]; 80.3% (inactive) in assay [2]; 102% (inactive) in assay [3]; 91.4% in assay [4] (setting [7]); 102% in assay [4] (setting [8]). Besides, the differential viability (reversal) in assay [4] (H69AR cells + 2 uM doxorubicin) is 10.6% (inactive). The inhibition in assay [5] was -2.73% (inactive); in assay [6], -3.5% (inactive).
Take `C[C@H](CS)C(=O)N1CCC[C@H]1C(=O)O`: the viability is 93% (inactive) in assay [1]; 92.7% (inactive) in assay [2]; 99.8% (inactive) in assay [3]; 91.6% in assay [4] (setting [7]); 99.8% in assay [4] (setting [8]). The differential viability (reversal) in assay [4] (H69AR cells + 2 uM doxorubicin) was 8.21% (inactive). Besides, the inhibition in assay [5] is -2.47% (inactive); in assay [6], 2.83% (inactive).
`Cn1c(=O)c2c(nc(Br)n2CCSc2nnnn2-c2ccccc2)n(C)c1=O`: the viability in assay [1] is 76% (inactive); in assay [2], 105% (inactive); in assay [3], 80.4% (inactive); in assay [4] (setting [7]), 95.3%; in assay [4] (setting [8]) it was 80.4%. For the same compound, the differential viability (reversal) in assay [4] (H69AR cells + 2 uM doxorubicin) is -14.9% (inactive). Also, the inhibition in assay [5] was -4.59% (inactive); in assay [6], -7.27% (inactive).
Turning to `Cc1nn(-c2ccccc2)c2[nH]c(C(F)(F)F)cc(=O)c12`, the viability in assay [1] was 131% (inactive); in assay [2], 95.6% (inactive); in assay [3] it was 108% (inactive); in assay [4] (setting [7]), 118%; in assay [4] (setting [8]), 108%. For the same compound, the differential viability (reversal) in assay [4] (H69AR cells + 2 uM doxorubicin) is -10.8% (inactive). The inhibition was -5.62% (inactive) in assay [5] and 4.36% (inactive) in assay [6].
`N#CC1=C(N)N(c2ccccc2)C(c2ccccc2)C1(C#N)C#N` (stereo unspecified): the viability is 84.5% (inactive) in assay [1]; 81.6% (inactive) in assay [2]; 80.1% (inactive) in assay [3]; 78.8% in assay [4] (setting [7]); 80.1% in assay [4] (setting [8]). Moreover, the differential viability (reversal) in assay [4] (H69AR cells + 2 uM doxorubicin) is 1.28% (inactive). Moreover, the inhibition was -6.27% (inactive) in assay [5] and -0.97% (inactive) in assay [6].
Regarding `Cc1cc(Oc2ccc(Cl)cc2)nc(-c2ccccc2O)n1`, the viability is 98% (inactive) in assay [1]; 84.7% (inactive) in assay [2]; 93.9% (inactive) in assay [3]; 90.7% in assay [4] (setting [7]); 93.9% in assay [4] (setting [8]). The differential viability (reversal) in assay [4] (H69AR cells + 2 uM doxorubicin) was 3.2% (inactive). In addition, the inhibition was 2.73% (inactive) in assay [5] and -7.38% (inactive) in assay [6].
As to `Cc1[nH]nc(N=CC2=C(O)CC(C)(C)CC2=O)c1-c1ccccc1`, the viability in assay [1] is 85% (inactive); in assay [2], 100% (inactive); in assay [3], 88.6% (inactive); in assay [4] (setting [7]) it was 95.3%; in assay [4] (setting [8]) it was 88.6%. The differential viability (reversal) in assay [4] (H69AR cells + 2 uM doxorubicin) is -6.69% (inactive). Also, the inhibition in assay [5] is -0.95% (inactive); in assay [6], 1.09% (inactive).
For the compound `Cc1c(C=NCCOCc2ccccc2)cnn1C`, the viability is 92% (inactive) in assay [1]; 109% (inactive) in assay [2]; 96.2% (inactive) in assay [3]; 82.2% in assay [4] (setting [7]); 96.2% in assay [4] (setting [8]). Besides, the differential viability (reversal) in assay [4] (H69AR cells + 2 uM doxorubicin) is 14% (inactive). Besides, the results for the inhibition in assay [5] and in assay [6] were 0% (inactive) and -0.48% (inactive), respectively.
